Experimental data taken from ChEMBL document CHEMBL2434897, “Synthesis of 15-methylene-eburnamonine from (+)-vincamine, evaluation of anticancer activity, and investigation of mechanism of action by quantitative NMR” (Bioorg Med Chem Lett, 2013).

Columns and labels:
U-266 = assay: Cytotoxicity against human U266 cells after 96 hrs by MTS assay; format: functional, cell-based; conditions: U-266, 96 h
Summary of the method: (§1)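 Cells kept in RPMI-1640 with 10% FBS and 1% penicillin/streptomycin at 37 °C under humidified 5% CO2. Seeded at 25,000 cells/well (KMS-12BM, RPMI-8226, U266) or 5000 cells/well (LNCaP), then exposed to graded drug concentrations or DMSO vehicle for 96 h. MTS read-out at OD 492 nm. LC50 from four-parameter logistic fit of log-transformed, vehicle-normalized OD; ≥3 independent experiments in triplicate.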

[1] = Cytotoxicity against human KMS-12-BM cells after 96 hrs by MTS assay; format: functional, cell-based; summary of the method: as §1
RPMI-8226 = assay: Cytotoxicity against human RPMI8226 cells after 96 hrs by MTS assay; format: functional, cell-based; conditions: RPMI-8226, 96 h; summary of the method: as §1
LNCaP = assay: Cytotoxicity against human LNCAP cells after 96 hrs by MTS assay; format: functional, cell-based; summary of the method: as §1
[2] = Cytotoxicity against human FnMSC cells after 96 hrs by MTS assay; format: cell-based; conditions: read-out: LC50
MDA-MB-231 = assay: Cytotoxicity against human MDA-MB-231 cells after 96 hrs by MTS assay; format: functional, cell-based; conditions: MDA-MB-231, 96 h

SMILES	LC50 (U-266) [µM]	LC50 [1] [µM]	LC50 (RPMI-8226) [µM]	LC50 (LNCaP) [µM]	CC50 at 96 h [2] [µM]	LC50 (MDA-MB-231) [µM]
C=C1C(=O)n2c3c(c4ccccc42)CCN2CCC[C@]1(CC)[C@@H]32	4.3	4	12.2	9.5	16.7	14.1
CC[C@]12CCCN3CCc4c(n(c5ccccc45)C(=O)C1)[C@@H]32 [VINBURNINE]	> 100	> 100	> 100	> 100	–	41.8
